In ChEMBL document CHEMBL1124456, “Synthesis and structure-activity relationship of substituted tetrahydro- and hexahydro-1,2-benzisothiazol-3-one 1,1-dioxides and thiadiazinones: potential anxiolytic agents” (J Med Chem, 1989):

Columns and labels:
[1] = target: T1, 5-hydroxytryptamine receptor 1A (Rattus norvegicus, UniProt P19327); assay: In vitro ability to inhibit [3H]-8-OH-DPAT binding to 5-hydroxytryptamine 1A receptor of rat hippocampus. and the value ranges from 16 - 27; assay type: tissue-based
T1 sequence (P19327 whole entry): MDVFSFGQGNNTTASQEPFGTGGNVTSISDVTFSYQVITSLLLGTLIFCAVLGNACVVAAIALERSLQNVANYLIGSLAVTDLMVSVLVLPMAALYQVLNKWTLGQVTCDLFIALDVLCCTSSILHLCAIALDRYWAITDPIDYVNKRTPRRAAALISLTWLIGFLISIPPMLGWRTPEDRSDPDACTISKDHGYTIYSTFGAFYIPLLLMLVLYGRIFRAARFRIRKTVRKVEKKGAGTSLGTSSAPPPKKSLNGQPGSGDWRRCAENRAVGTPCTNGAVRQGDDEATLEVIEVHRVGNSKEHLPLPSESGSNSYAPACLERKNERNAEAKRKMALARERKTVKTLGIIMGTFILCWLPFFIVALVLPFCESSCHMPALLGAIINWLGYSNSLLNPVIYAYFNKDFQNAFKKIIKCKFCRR

[2] = target: D(2) dopamine receptor (Rattus norvegicus) (UniProt P61169); assay: Inhibition of [3H]spiperone binding to Dopamine receptor D2 of rat limbic structures; assay type: tissue-based; design: concentration or dose not given beside the values; conditions: Limbic system, concentration not given here
D(2) dopamine receptor (Rattus norvegicus), sequence (P61169 whole entry): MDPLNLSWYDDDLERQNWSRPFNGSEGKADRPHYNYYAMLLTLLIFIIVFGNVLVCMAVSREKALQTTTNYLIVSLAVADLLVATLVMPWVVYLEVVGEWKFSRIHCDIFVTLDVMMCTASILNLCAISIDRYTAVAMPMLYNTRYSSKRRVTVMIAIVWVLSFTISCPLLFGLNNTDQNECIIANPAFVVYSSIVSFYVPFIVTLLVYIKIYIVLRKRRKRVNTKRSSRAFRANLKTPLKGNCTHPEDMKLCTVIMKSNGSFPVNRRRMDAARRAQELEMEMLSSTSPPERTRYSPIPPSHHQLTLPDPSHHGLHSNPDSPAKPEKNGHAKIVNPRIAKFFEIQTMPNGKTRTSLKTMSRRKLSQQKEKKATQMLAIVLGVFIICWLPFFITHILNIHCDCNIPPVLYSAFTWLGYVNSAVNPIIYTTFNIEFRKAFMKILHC

[3] = species on record: Rattus norvegicus; assay: Anti-psychotic activity from the ability to block discrete trial conditioned avoidance response (CAR) of rats.; assay type: functional
Procedure, shortened: (§1)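 Discrete-trial conditioned avoidance in male CD rats kept at about 400–450 g body weight. Dosing was ip or po, 30 min before testing, with at least five rats per dose (20 or 40 mg/kg, or a dose range). Computer recorded intertrial, avoidance and escape responses and no-response trials. Avoidance-block trials were taken as % of total trials, with control avoidance set at 100%. AB50 came from a least-squares dose-effect regression line.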

[4] = target: T2, 5-hydroxytryptamine receptor 1A (Rattus norvegicus) (UniProt P19327); assay: In vitro ability to inhibit [3H]8-OH-DPAT binding to 5-hydroxytryptamine 1A receptor of rat hippocampus at 1 uM; assay type: tissue-based
T2 sequence (whole entry): T1 sequence (P19327 whole entry)

[5] = target: D(2) dopamine receptor (Rattus norvegicus) (UniProt P61169); assay: Compound was tested in vitro at for the ability to inhibit [3H]spiperone binding to Dopamine receptor D2 of rat limbic structures at 3 uM; assay type: tissue-based; conditions: Limbic system
[6] = target: D(2) dopamine receptor (Rattus norvegicus) (UniProt P61169); assay: Inhibition of [3H]-spiperone binding to dopamine receptor D2 of rat limbic structures at 1 uM.; conditions: Limbic system
[7] = target: T2, 5-hydroxytryptamine receptor 1A (Rattus norvegicus); assay: In vitro ability to inhibit [3H]-8-OH-DPAT binding to 5-hydroxytryptamine 1A receptor of rat hippocampus.; assay type: tissue-based; conditions: concentration not given here
[8] = target: D(2) dopamine receptor (Rattus norvegicus) (UniProt P61169); assay: In vitro ability to inhibit [3H]spiperone binding to Dopamine receptor D2 of rat limbic structures at 10 uM; assay type: tissue-based; conditions: Limbic system
[9] = target: T2, 5-hydroxytryptamine receptor 1A (Rattus norvegicus); assay: In vitro ability to inhibit [3H]-8-OH-DPAT binding to 5-hydroxytryptamine 1A receptor of rat hippocampus at 1 uM; assay type: tissue-based
[10] = target: T1, 5-hydroxytryptamine receptor 1A; assay: In vitro ability to inhibit [3H]8-OH-DPAT binding to 5-hydroxytryptamine 1A receptor of rat hippocampus and the value ranges from 12 to 17.; assay type: tissue-based
[11] = target: Adrenergic receptor beta (Rattus norvegicus) (UniProt P18090+P10608+P26255); assay: Percent inhibition of Beta adrenergic receptor by 1 uM of compound; assay type: protein assay
[12] = species on record: Rattus norvegicus; assay: Antipsychotic activity was evaluated from the ability to block discrete trial conditioned avoidance response (CAR) of rats; assay type: functional
Procedure, shortened: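 Male CD rats (about 400–450 g) trained in discrete-trial avoidance. Compound given ip or po 30 min before testing, at 20 or 40 mg/kg or over a dose range, with at least five rats per dose. Intertrial, avoidance, escape and no-response trials were recorded. Avoidance block is the percentage of trials without avoidance. AB50 comes from a least-squares dose–effect regression line.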

[13] = test system: Rattus norvegicus; assay: In vivo ability (10.0 mg/kg) was to antagonize serotonin syndrome in rat; assay type: functional
Procedure, shortened: (§2)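 Rat in vivo test adapted from published serotonin syndrome methods. Agents given ip; 5-MeO-DMT at 3.0 mg/kg ip was used to elicit the syndrome. Behaviour rated and reported as mean total score (±SEM).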

[14] = test system: Rattus norvegicus; assay: In vivo ability (10.0 mg/kg) was to elicit serotonin syndrome in rat; assay type: functional; procedure, shortened: as §2
[15] = target: T3, GABA-A receptor; anion channel (Rattus norvegicus) (UniProt O09028+P15431+P18506+P18508+P19969+P20236+P23574+P23576+P28471+P28473+P30191+P62813+P63079+P63138+Q91ZM7+Q9ES14); assay: (§3) Percent inhibition of GABA-A benzodiazepine receptor at 1 uM; assay type: protein-complex assay
Procedure, shortened: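 Incubated with 1.5×10^-9 M [³H]diazepam for 30 min at 4 °C, then filtered on GF/C and counted by scintillation. Nonspecific binding defined with 3×10^-6 M unlabelled diazepam.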

[16] = target: T4, Adrenergic receptor alpha-1 (Rattus norvegicus) (UniProt P15823+P23944+P43140); assay: Percent inhibition of Alpha-1 adrenergic receptor by 1 uM of compound; assay type: protein assay
[17] = target: D(2) dopamine receptor (Rattus norvegicus, UniProt P61169); assay: In vitro ability to inhibit [3H]spiperone binding to Dopamine receptor D2 of rat limbic structures and the value ranges from 116 - 159.; assay type: tissue-based, Limbic system
D(2) dopamine receptor, sequence (P61169 whole entry): as above

[18] = target: T3, GABA-A receptor; anion channel (Rattus norvegicus); assay: as §3; assay type: protein-complex assay; remark: listed apart in the source
Procedure, shortened: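 Male Sprague-Dawley rat brain (cerebellum and pons-medulla removed) was homogenized in 0.32 M sucrose to give a 30000g pellet, resuspended in Tris-HCl pH 7.5. Membranes were incubated with 1.5×10^-9 M [³H]diazepam (2.0 mL final) for 30 min at 4 °C, GF/C filtered, washed ice-cold and scintillation counted. Nonspecific binding was taken with 3×10^-6 M cold diazepam. Drug was tested at 1 μM.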

[19] = test system: Rattus norvegicus; assay: Compound was tested for antagonism of apomorphine-induced climbing behavior, after intraperitoneal dosing and the value ranges from 0.97 - 11.7; assay type: functional; conditions: ip
[20] = test system: Rattus norvegicus; assay: Mean total score of In vivo ability (10.0 mg/kg) was to antagonize serotonin syndrome; assay type: functional
[21] = test system: Rattus norvegicus; assay: Compound was tested for antagonism of apomorphine-induced stereotyped behavior, after intraperitoneal dosing.; assay type: functional; conditions: ip
Procedure, shortened: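 High-dose apomorphine-induced stereotyped behavior procedure. Test agents were given ip at doses up to 60 mg/kg.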

[22] = target: T1, 5-hydroxytryptamine receptor 1A; assay: The inhibition activity of 5-HT1A at 1 uM
[23] = test system: Rattus norvegicus; assay: Mean total score of in vivo ability (8.0 mg/kg) was to elicit serotonin syndrome; assay type: functional
[24] = target: T4, Adrenergic receptor alpha-1 (Rattus norvegicus); assay: The percent inhibition of Alpha-1 adrenergic receptor at 1 uM; assay type: protein assay
[25] = species on record: Rattus norvegicus; assay: Anti psychotic activity was evaluated from the ability to block discrete trial conditioned avoidance response (CAR) of rats and the value ranges from 26 - 143; assay type: functional; procedure, shortened: as §1
[26] = target: T1, 5-hydroxytryptamine receptor 1A; assay: In vitro ability to inhibit [3H]8-OH-DPAT binding to 5-HT1A receptor of rat hippocampus and the value ranges from 9 - 12; assay type: tissue-based
[27] = Partition coefficient (logP); assay type: physicochemical; conditions: octanol/water
[28] = test system: Rattus norvegicus; assay: Compound was tested for antagonism of apomorphine-induced climbing behavior, after intraperitoneal dosing.; assay type: functional; conditions: ip

Cl.O=C1C2C3CCC(C4CC43)C2S(=O)(=O)N1CCCCN1CCN(c2ncccn2)CC1 (stereo not given)
Ki [1]: 21 nM
inhibition [2]: 70%
AB50 [3]: 40 mg/kg

Cl.O=C1c2ccccc2S(=O)(=O)N1CCCCN1CCn2cccc2C1
inhibition [2]: 0%
AB50 [3]: >40 mg/kg

Cl.O=C1C2C3C=CC(CC3)C2S(=O)(=O)N1CCCCc1ccncc1 (stereo not given)
inhibition [2]: 0%
inhibition [4]: 35%
AB50 [3]: >40 mg/kg

Cl.O=C1C2C3C=CC(CC3)C2S(=O)(=O)N1CCCCN1CCN(c2cncc(Cl)n2)CC1 (stereo not given)
inhibition [5]: 57%
AB50 [3]: 40 mg/kg

Cl.Cn1nnnc1N1CCN(CCCCN2C(=O)c3ccccc3S2(=O)=O)CC1
inhibition [6]: 14%
inhibition [7]: 52%
AB50 [3]: 40 mg/kg

Cl.Cl.O=C1C2C3C=CC(C4CC34)C2S(=O)(=O)N1CCCCN1CCN(c2ncccn2)CC1 (stereo not given)
AB50 [3]: 40 mg/kg

CC1=C(C)CC2C(C1)C(=O)N(CCCCN1CCN(c3cncc(Cl)n3)CC1)S2(=O)=O.Cl.Cl.Cl (stereo not given)
inhibition [8]: 66%
AB50 [3]: 40 mg/kg

Cl.O=C1[C@H]2C3CCC(O3)[C@H]2S(=O)(=O)N1CCCCc1ccncc1 (stereo not given in full)
inhibition [6]: 3%
inhibition [4]: 0%
AB50 [3]: 40 mg/kg

CC1CC(=O)N(CCCCN2CCN(c3ncccn3)CC2)S(=O)(=O)N1.Cl (stereo not given)
AB50 [3]: 40 mg/kg

Cl.O=C1C2C3CCC(CC3)C2S(=O)(=O)N1CCCCC1CCN(c2cncc(Cl)n2)CC1 (stereo not given)
inhibition [2]: 0%
inhibition [9]: 7%
AB50 [3]: >40 mg/kg

CC1=C(C)CC2C(C1)C(=O)N(CCCCN1CCN(c3ncccn3)CC1)S2(=O)=O.Cl.Cl (stereo not given)
inhibition [2]: 21%
AB50 [3]: 40 mg/kg

Cl.Cl.O=C1C2C3C=CC(CC3)C2S(=O)(=O)N1CCCCN1CCN(c2ncccn2)CC1 (stereo not given)
AB50 [3]: 40 mg/kg

Cl.Cl.O=C1C2C3C=CC(C3)C2S(=O)(=O)N1CCCCN1CCN(c2cccc(C(F)(F)F)c2)CC1 (stereo not given)
Ki [10]: 15 nM
AB50 [3]: 51 mg/kg

Cl.Cl.Cl.O=C1C2C3C=CC(C3)C2S(=O)(=O)N1CCCCN1CCN(c2cncc(Cl)n2)CC1 (stereo not given)
inhibition [2]: 1%
AB50 [3]: 40 mg/kg

O=C1CC2(CCCC2)CC(=O)N1CCCCN1CCN(c2ncccn2)CC1 [BUSPIRONE]
inhibition [11]: 0%
AB50 [12]: 32 mg/kg
Mean [13]: 6.1
Mean [14]: 2.9
inhibition [15]: 0%
inhibition [16]: 33%

Cl.Cl.O=C1c2cscc2S(=O)(=O)N1CCCCN1CCN(c2ncccn2)CC1
AB50 [3]: >20 mg/kg

Cl.Cl.O=c1c2ccccc2[s+]([O-])n1CCCCN1CCN(c2ncccn2)CC1 (stereo not given)
inhibition [6]: 3%
inhibition [4]: 43%
AB50 [3]: 40 mg/kg

CC1=C(C)CC2C(C1)C(=O)N(CCCCc1ccncc1)S2(=O)=O.Cl (stereo not given)
inhibition [6]: 56%
inhibition [4]: 8%
AB50 [3]: >40 mg/kg

Cl.O=c1c2ccccc2[s+]([O-])n1CCCCN1CCN(c2cncc(Cl)n2)CC1 (stereo not given)
inhibition [2]: 0%
inhibition [9]: 44%
AB50 [3]: 40 mg/kg

Cl.O=C1[C@@H]2C3CCC(O3)[C@@H]2S(=O)(=O)N1CCCCN1CCN(c2cncc(Cl)n2)CC1 (stereo not given in full)
inhibition [2]: 10%
inhibition [9]: 54%
AB50 [3]: 40 mg/kg

Cl.Cl.O=C1C2C3C=CC(C4C=CC43)C2S(=O)(=O)N1CCCCN1CCN(c2ncccn2)CC1 (stereo not given)
Ki [17]: 136 nM
inhibition [18]: 0%
ED50 [19]: 3.38 mg/kg
Mean [20]: 5.1
ED50 [21]: 32.2 mg/kg
Ki [22]: 10 nM
Mean [23]: 3.9
inhibition [24]: 54%
AB50 [25]: 39 mg/kg
Ki [26]: 10 nM
logP [27]: 1.92

CC1CC(=O)N(CCCCN2CCN(c3cncc(Cl)n3)CC2)S(=O)(=O)N1.Cl.Cl.Cl (stereo not given)
inhibition [2]: 4%
inhibition [9]: 61%
AB50 [3]: 32 mg/kg

Cl.Cl.O=C1c2ccccc2S(=O)(=O)N1CCCCN1CC2CN(Cc3ccccc3)CC2C1 (stereo not given)
inhibition [2]: 8%
AB50 [3]: >40 mg/kg

Cl.Cl.O=C1C2C3CCC(O3)C2S(=O)(=O)N1CCCCN1CCN(c2ncccn2)CC1 (stereo not given)
ED50 [21]: 34 mg/kg
ED50 [28]: 16 mg/kg
inhibition [6]: 0%
AB50 [3]: >40 mg/kg

Cl.Cl.O=C1N(CCCCN2CCN(c3ncccn3)CC2)S(=O)(=O)NC12CCCCC2
AB50 [3]: 40 mg/kg

Cl.O=C1c2ccccc2S(=O)(=O)N1CCCCN1CCN(c2cncc(Cl)n2)CC1
inhibition [2]: 6%
AB50 [3]: 40 mg/kg

Cl.O=C1C2C3C=CC(C3)C2S(=O)(=O)N1CCCCc1ccncc1 (stereo not given)
inhibition [2]: 1%
AB50 [3]: 40 mg/kg

Cl.Cl.Cl.O=C1c2cscc2S(=O)(=O)N1CCCCN1CCN(c2ccc(Cl)nn2)CC1
AB50 [3]: >40 mg/kg

Cl.O=C1c2ccccc2S(=O)(=O)N1CCCCN1CCN(c2nccnc2Cl)CC1
AB50 [3]: 40 mg/kg

Cl.O=C1c2cscc2S(=O)(=O)N1CCCCN1CCN(c2nccnc2Cl)CC1
AB50 [3]: >40 mg/kg

Cl.O=C1c2cscc2S(=O)(=O)N1CCCCN1CCN(c2cncc(Cl)n2)CC1
AB50 [3]: >40 mg/kg

Cl.Cl.Cl.O=C1C2C3C=CC(C3)C2S(=O)(=O)N1CCCCN1CCN(c2ccc(Cl)nn2)CC1 (stereo not given)
inhibition [2]: 3%
AB50 [3]: >40 mg/kg
